Measurements reported in ChEMBL document CHEMBL4190330, “Discovery of Potent and Selective A2A Antagonists with Efficacy in Animal Models of Parkinson's Disease and Depression” (ACS Med Chem Lett, 2017).
Calls of active or inactive are those of the source. The rule behind the calls is not given here.

Tests used:
[1] = molecular target: T1, Adenosine receptor A1 (Homo sapiens) (UniProt P30542); test: Antagonist activity at human adenosine A1 receptor expressed in HEK293 cell membranes assessed as inhibition of CPA/forskolin-induced cAMP level at 10 uM pretreated for 15 mins followed by agonist addition for 15 mins and subsequent forskolin stimulation measured after 30 mins by HTRF assay; type: functional, cell-based
T1 sequence (whole entry): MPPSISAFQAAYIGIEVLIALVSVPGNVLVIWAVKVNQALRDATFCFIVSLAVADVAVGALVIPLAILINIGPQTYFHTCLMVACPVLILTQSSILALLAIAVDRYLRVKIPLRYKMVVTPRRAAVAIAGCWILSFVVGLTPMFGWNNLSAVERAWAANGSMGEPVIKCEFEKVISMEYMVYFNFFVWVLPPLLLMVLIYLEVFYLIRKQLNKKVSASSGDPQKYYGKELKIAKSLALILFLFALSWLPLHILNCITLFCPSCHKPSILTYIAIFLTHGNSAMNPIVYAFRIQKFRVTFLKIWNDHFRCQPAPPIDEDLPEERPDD
Procedure, shortened: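 HTRF cAMP functional assay on the human receptor isoform, run in triplicate at 12 concentrations with a top concentration of 10 µM, in two independent experiments. Inhibition at 10 µM is recorded where no Ki could be derived.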

Rattus norvegicus = test: Anti-parkinson's activity in po dosed 6-OHDA-lesioned Wistar rat assessed as increase in L-DOPA induced contralateral rotations measured up to 2 hrs; type: functional
Procedure, shortened: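 6-OHDA-lesioned rats given oral test doses; L-DOPA 4 mg/kg ip; contralateral rotations recorded up to 2 h, dosing 60 min prior; mean ± SEM, n=6-7; compared with L-DOPA-alone group.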

For `COCCOc1ccc(N2CCN(CCn3c(=O)n(C)c4c3nc(N)n3nc(-c5nccs5)nc43)CC2)cc1F`, the inhibition [1] was “inactive”, the Activity (Rattus norvegicus) was “Dose-dependent effect” and the ED50 (Rattus norvegicus) was 1.2 mg/kg.
